Results on 99 compounds are retold here after ChEMBL document CHEMBL4513216, “Probing the Open Global Health Chemical Diversity Library for Multistage-Active Starting Points for Next-Generation Antimalarials” (ACS Infect Dis, 2020).

Each structure is given as a SMILES string.

This data set in a line: Toxicity liver stage against HepG2, at 10uM. Format: cell-based. Set-up: test concentration 10 uM, cell line HepG2-A16-CD81EGFP. To be noted: human, HepG2-A16-CD81EGFP cells; read-out: INHIBITION
Put shortly:
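Uninfected HepG2-A16-CD81EGFP cells, 3 × 10^3 per well, 1536-well, plated on prespotted compound at 10 μM final, parasite-free screening media added to match infected plates; puromycin 10 μM positive, DMSO 0.5% negative; run in parallel with 48 h PbLuc assay at 37 °C, 5% CO2; viability by CellTiter-Glo luminescence, normalized to controls.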
As for `CCCNC(=O)CNC(=O)CCc1ccccc1Br`, the cytotoxicity at 10 µM came to 12.3%.

`Cc1n[nH]c2nc(-c3cc(Br)ccc3O)cc(C(=O)O)c12`: the cytotoxicity at 10 µM worked out at 0.0962%.

Take `Cc1c(C2SCC(=O)Nc3c2c(O)nn3C2CCCC2)cnn1C` (centres undefined): the cytotoxicity at 10 µM is 1.58%.

Regarding `O=C(Cn1ccc2c(Cl)cccc21)Nc1nc[nH]n1`, the cytotoxicity at 10 µM was -1.88%.

Consider `COCC(=O)N1CCc2[nH]c(=O)ccc2C1`, for which the cytotoxicity at 10 µM was determined as 4.11%.

Take `CC(C)Cn1c2c(ccc1=O)CC(N)CC2` (centres undefined): the cytotoxicity at 10 µM was 8.03%.

For `O=C(c1ccc(F)c(F)c1)N1C[C@H]2CNC[C@H]2C1`, the cytotoxicity at 10 µM was found to be 5.82%.

For `Cc1nc(N2CCOCC2)nc2c1CN(C(=O)C(C)C)CC2`, the cytotoxicity at 10 µM is 0.552%.

With `Cc1n[nH]c2c1C(c1ccc(O)c(Cl)c1)SCC(=O)N2` (centres undefined), the cytotoxicity at 10 µM worked out at 10.4%.

Consider `CN(C(=O)Cn1nc(-c2cccs2)ccc1=O)C1CCS(=O)(=O)C1` (centres undefined), for which the cytotoxicity at 10 µM came out at 7.36%.

For `O=C(Cn1cc(I)cn1)Nc1cccnc1`, the cytotoxicity at 10 µM was -2.59%.

On to `CCN(Cc1nonc1C)C(=O)c1ccc(Br)o1`, for which the cytotoxicity at 10 µM was determined as 0.621%.

Regarding `O=C(CCN1CCOCC1)NC(Cc1ccsc1)c1nccs1` (centres undefined), the cytotoxicity at 10 µM is 3.35%.

In the case of `CNC(=O)CCc1cc(C)nc(C2CCN(C(=O)CN(C)C)CC2)c1`, the cytotoxicity at 10 µM was -3.48%.

On to `Cc1nc(NCCO)cc(C(C)Cn2nc(C)c(C)c2C)n1` (centres undefined), for which the cytotoxicity at 10 µM stood at 4.41%.

As for `Cc1noc(C)c1-c1cccc(C2CCNCC2)n1`, the cytotoxicity at 10 µM worked out at 2.98%.

`CC1CCC(NCCNC(=O)c2cccs2)CC1` (centres undefined): the cytotoxicity at 10 µM was -11.8%.

Turning to `Cc1ccc(-c2nnc(SCC(=O)O)n2-c2ccccc2)cc1`, the cytotoxicity at 10 µM was -4.9%.

Turning to `COc1cccc(CNC(=O)c2ccccc2-n2cc(CN)cn2)c1`, the cytotoxicity at 10 µM was -21%.

In the case of `O=C(c1cnco1)N1C[C@@H](O)[C@H](Oc2cccc(F)c2)C1`, the cytotoxicity at 10 µM was -17.5%.

Turning to `Cc1ncsc1C(=O)N1CCCC(c2cc(C(F)F)n3ncnc3n2)C1` (centres undefined), the cytotoxicity at 10 µM was 4.05%.

As to `COc1ccccc1C1(CNC(=O)NCc2noc(C)n2)CC1`, the cytotoxicity at 10 µM is -0.343%.

As to `Cc1noc(CN2CCN(c3cncc(Cl)n3)CC2)n1`, the cytotoxicity at 10 µM was found to be 2.74%.

Consider `CC(C#N)CN(C)C(=O)CCNC(=O)OC(C)(C)C` (centres undefined), for which the cytotoxicity at 10 µM amounted to 4.94%.

In the case of `CCC(NC(=O)Cn1ccc(=O)n(C)c1=O)c1ccc(OC)cc1` (centres undefined), the cytotoxicity at 10 µM was determined as 2.19%.

Take `O=C1CCN(C(=O)CCc2ccc(Cl)cc2Cl)CCN1`: the cytotoxicity at 10 µM was 1.88%.

`CC1CN(C(=O)c2sccc2Br)CCO1` (centres undefined): the cytotoxicity at 10 µM was determined as 5.15%.

As for `Cc1nc(Cn2cc(C#N)c(=O)c3ccccc32)no1`, the cytotoxicity at 10 µM was 9.95%.

`CC1CCN(C(=O)C2CCN(S(C)(=O)=O)CC2)c2ccccc21` (centres undefined): the cytotoxicity at 10 µM is -9.28%.

Regarding `Cc1ccc(CN2CCOCC2)cc1NCc1ccsc1`, the cytotoxicity at 10 µM was -8.84%.

As for `COCCC(=O)N(CCC#N)c1ccc2c(c1)OCCO2`, the cytotoxicity at 10 µM is -1.23%.

For `Cc1cc(CNc2ccc(C(=O)N3CCc4ccccc43)cn2)on1`, the cytotoxicity at 10 µM is -0.0529%.

In the case of `Cc1ccc(C)c(S(=O)(=O)CCN2CCCC2Cn2cccn2)c1` (centres undefined), the cytotoxicity at 10 µM is -8.78%.

Take `Cc1oc(-c2ccsc2)nc1CC(=O)NCCCS(C)(=O)=O`: the cytotoxicity at 10 µM is -11.2%.

For the compound `Cc1nn(CC(=O)N2CCN(c3ncccn3)CC2)c(C)c1Cl`, the cytotoxicity at 10 µM turned out to be 0.215%.

Turning to `O=C(Nc1cccn(CC(F)(F)F)c1=O)c1ccncc1F`, the cytotoxicity at 10 µM was found to be 0.315%.

In the case of `CC(C)OCCS(=O)(=O)N1CCCC1c1cccc(N(C)C)c1` (centres undefined), the cytotoxicity at 10 µM was -1.22%.

On to `Cc1cnc(CNc2ccc(C(=O)NCc3ccco3)cc2C)o1`, for which the cytotoxicity at 10 µM was -4.51%.

On to `Cc1nccn1-c1ncccc1NC(=O)CCOCC(C)C`, for which the cytotoxicity at 10 µM was -2.59%.

Turning to `COCC1CCCN(C(=O)c2ccc(NC(=O)CC(C)C)c(C)c2)C1` (centres undefined), the cytotoxicity at 10 µM is -5.76%.

Consider `CC(C)C(O)CNC(=O)Nc1cnn(Cc2ccccc2)c1` (centres undefined), for which the cytotoxicity at 10 µM is 6.61%.

Regarding `CCC(=O)NCc1cc(Br)ccc1OC(F)F`, the cytotoxicity at 10 µM turned out to be 17.2%.

Regarding `Cc1cc(C(=O)NC2CCCN(c3ccccc3)C2=O)on1` (centres undefined), the cytotoxicity at 10 µM came out at 24.7%.

Take `CCc1nc(NS(=O)(=O)c2ccc(C)cc2Cl)no1`: the cytotoxicity at 10 µM was -1.51%.

For the compound `O=C(NCc1ccoc1)Nc1ccc(CN2CCOC2=O)cc1`, the cytotoxicity at 10 µM amounted to 14.1%.

Consider `CC1(NC(=O)Cc2csc(C(C)(C)C)n2)CCS(=O)(=O)C1` (centres undefined), for which the cytotoxicity at 10 µM is -4.17%.

Consider `CCCNC(=O)c1cc2c(s1)CCN2c1ncccn1`, for which the cytotoxicity at 10 µM was -105%.

On to `CNC(=O)[C@H]1C[C@@H]2CN(C(=O)c3ccc(C)nc3)C[C@@H]2N1C`, for which the cytotoxicity at 10 µM was -107%.

For the compound `Cc1cnc(C)c(N2CCN(CC3CCCO3)CC2)n1` (centres undefined), the cytotoxicity at 10 µM was determined as 5.82%.

For the compound `CC1c2cccn2CCN1C(=O)CCCc1nc(-c2ccco2)no1` (centres undefined), the cytotoxicity at 10 µM came to 7.16%.

On to `CC(C)c1cc(CN(C)C(=O)CN2CCNC2=O)no1`, for which the cytotoxicity at 10 µM is -6.1%.

As to `CN1C(=O)CC(C(=O)O)C12CCN(Cc1cc(F)ccc1Cl)CC2` (centres undefined), the cytotoxicity at 10 µM is -0.309%.

On to `CNS(=O)(=O)CCn1cc(-c2ccc(NC(C)=O)cc2)nn1`, for which the cytotoxicity at 10 µM was -4.5%.

As for `Cc1cccc(CN2CCC(Cc3ccccc3F)CC2)n1`, the cytotoxicity at 10 µM was 1.88%.

For the compound `CN(Cc1cnc2ccccc2c1)C(=O)C(c1ccccc1F)N(C)C` (centres undefined), the cytotoxicity at 10 µM is -6.88%.

Regarding `COc1ccc(C(=O)N2C[C@@H](C(=O)O)[C@H](c3ccccc3)C2)c(O)c1`, the cytotoxicity at 10 µM is -2.14%.

In the case of `CC(c1ccncn1)N(C)S(=O)(=O)NCc1ccccc1` (centres undefined), the cytotoxicity at 10 µM was -81.5%.

`Cc1cccc(CNC(=O)NCC2CCN(Cc3ncc[nH]3)C2)c1` (centres undefined): the cytotoxicity at 10 µM was 1.86%.

With `NC(=O)c1cc2c(nc1N1C[C@H]3OC(=O)N(C4CCCC4)[C@H]3C1)CCC2`, the cytotoxicity at 10 µM was 2.24%.

For the compound `Cc1ccc2c(C)c(C(=O)NCCc3csc(N)n3)oc2c1`, the cytotoxicity at 10 µM was -8.79%.

In the case of `Cc1cccnc1CN(C)C(C(=O)O)c1ccc(-n2cccn2)cc1` (centres undefined), the cytotoxicity at 10 µM was -4.86%.

With `Cc1cc(CN2CCC(CNC(=O)c3ccc(O)c(Cl)c3)C2)[nH]n1` (centres undefined), the cytotoxicity at 10 µM was 13.3%.

Take `CN(C)CCN(C)C(=O)c1cnc2c(c1)nc(-c1ccccc1Cl)n2C`: the cytotoxicity at 10 µM stood at 9.3%.

Consider `CCCNCC1(O)CCCN(Cc2cccc(C)c2)C1=O` (centres undefined), for which the cytotoxicity at 10 µM is -19.7%.

For the compound `CCc1cnc(N)nc1NCCN1CCCCC1`, the cytotoxicity at 10 µM was -17.8%.

For `CN(C)S(=O)(=O)N1CCN(c2ccnc(N3CCCC3)n2)CC1`, the cytotoxicity at 10 µM is -13.3%.

With `Cn1cnc(S(=O)(=O)NCCCN2CCCC2=O)c1Cl`, the cytotoxicity at 10 µM is -12.1%.

Consider `CCOc1ccnc(N2CCN(C(=O)c3ccn(C)c(=O)c3)CC2)n1`, for which the cytotoxicity at 10 µM was -14.8%.

As for `CC(C)n1cc(CN2CCCN(C(=O)CC3CCCCC3)CC2)cn1`, the cytotoxicity at 10 µM is -10.8%.

As to `CCc1nnc(CN2CCCC(c3cc(C(N)=O)[nH]n3)C2)o1` (centres undefined), the cytotoxicity at 10 µM was -12.7%.

Regarding `CCc1ocnc1C(=O)N1CCCC1c1noc(C)n1` (centres undefined), the cytotoxicity at 10 µM is -8.77%.

`COc1ncccc1CNC(=O)c1c(C)oc(C)c1C`: the cytotoxicity at 10 µM was -14.5%.

Consider `C=C(C)CN1CCC(C(=O)c2cc(F)ccc2F)CC1`, for which the cytotoxicity at 10 µM is -14.1%.

As to `Cc1cc(C)c(CNC(=O)NCc2ccc(F)c(C)c2)c(=O)[nH]1`, the cytotoxicity at 10 µM was -12.8%.

As for `CCc1nc2n(n1)CC(NCC(=O)Nc1cc(C)nn1C)CC2` (centres undefined), the cytotoxicity at 10 µM is -10.7%.

For `Cc1nn(C)c(N2CCOCC2)c1CNC1COc2ccccc2C1` (centres undefined), the cytotoxicity at 10 µM was -17.9%.

On to `Cc1nnc(CN2CCN(CC(O)c3ccccc3)CC2)o1` (centres undefined), for which the cytotoxicity at 10 µM is -18.9%.

For `Cc1nc(CN2CCOC(Cn3cccn3)C2)no1` (centres undefined), the cytotoxicity at 10 µM is -11.6%.

As for `Cc1cccc2nc(CN3CCCC3Cn3cncn3)cn12` (centres undefined), the cytotoxicity at 10 µM was -6.97%.

Consider `Cc1noc(C)c1C(=O)NCc1ccc(N2CCOCC2)nc1`, for which the cytotoxicity at 10 µM was -7.91%.

Regarding `COc1ccc(C(=O)N2CCCS2(=O)=O)cc1OC`, the cytotoxicity at 10 µM is -17.6%.

In the case of `CSc1ccccc1C(=O)NCCCN1CCc2ccccc2C1`, the cytotoxicity at 10 µM is -15.6%.

On to `CCCN1CCC(CNC(=O)C2(c3cccc(C)c3)CC2)C1` (centres undefined), for which the cytotoxicity at 10 µM is -13.4%.

As for `Cc1nccn1C1CCCN(C(=O)CCNc2ncccn2)C1` (centres undefined), the cytotoxicity at 10 µM is -13.7%.

On to `COCc1nc(C(=O)N2CCCC2c2noc(C)n2)cs1` (centres undefined), for which the cytotoxicity at 10 µM was -12%.

With `COc1c(C2CCCN2CC(=O)Nc2cc(C)no2)c(C)nn1C` (centres undefined), the cytotoxicity at 10 µM was -2.77%.

Regarding `Cc1nnc2n1CCN(CCOc1ccccc1)C2`, the cytotoxicity at 10 µM was 2.24%.

For the compound `Cc1cnn(CC2CCCCN2C(=O)c2ccc3[nH]nnc3c2)c1` (centres undefined), the cytotoxicity at 10 µM was 4.19%.

In the case of `Cc1nc(Nc2nccs2)cc(C2CCCN2)n1` (centres undefined), the cytotoxicity at 10 µM amounted to 63%.

As to `Fc1cnc(N2CCO[C@H]3[C@H](OCCN4CCCC4)CC[C@@H]32)nc1`, the cytotoxicity at 10 µM turned out to be 1.33%.

As for `c1nc(CCC2CCCN2)cc(N2CCCCCC2)n1` (centres undefined), the cytotoxicity at 10 µM was -20.6%.

Consider `CO[C@@H]1CC[C@H]2[C@H]1OCCN2CCOCc1ccccc1`, for which the cytotoxicity at 10 µM is -114%.

On to `CN1CCN(C)C2(CCN(Cc3ccsc3)CC2)C1=O`, for which the cytotoxicity at 10 µM was found to be 0.0221%.

Regarding `Cc1ccc(CN2CCCC3(CCCC(=O)N3C)C2)s1` (centres undefined), the cytotoxicity at 10 µM was -110%.

As for `O=C(O)[C@]12CCCN(C3CCOC3)C[C@H]1CN(c1nncs1)C2` (some centres undefined), the cytotoxicity at 10 µM was -106%.

On to `O=C(NCc1cccnc1)N1CCc2ncnc(NC3CC3)c2CC1`, for which the cytotoxicity at 10 µM was -107%.

In the case of `O=C(Nc1cccnc1)[C@H]1C[C@H]2OCC[C@H]2N(Cc2ccc(F)cc2)C1`, the cytotoxicity at 10 µM amounted to 0.592%.

Turning to `CC(C)CN1CCC2(C1)CN(c1ncccn1)C2`, the cytotoxicity at 10 µM amounted to 4.73%.

Take `O=c1occ(CN2CCSCC2)c(O)c1CN1CCCC1`: the cytotoxicity at 10 µM is -7.03%.
